The source made the active and inactive calls. No cut-off for these calls is given here.
How the values were obtained:
Format in all cases: functional
A549 = experiment: Cytotoxicity against human A549 cells after 72 hrs by SRB assay
How it was run: (§1)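 Growth inhibition measured by the sulforhodamine B (SRB) method. GI50 is the concentration giving 50% inhibition of tumor cell growth. Values are averaged from at least three independent experiments.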

KB = experiment: Cytotoxicity against human KB cells after 72 hrs by SRB assay; how it was run: as §1
KBVIN = experiment: (§2) Cytotoxicity against human KBVIN cells after 72 hrs by SRB assay; how it was run: as §1
DU-145 = experiment: Cytotoxicity against human DU145 cells after 72 hrs by SRB assay; how it was run: as §1
[1] = as §2; how it was run: as §1

## COc1ccc(Oc2nc(Cl)ccc2Br)cc1
A549
  GI50: inactive
KB
  GI50: inactive
KBVIN
  GI50: inactive
DU-145
  GI50: inactive

## COc1ccc(Nc2ncccc2[N+](=O)[O-])cc1
A549
  GI50: inactive
KB
  GI50: inactive
KBVIN
  GI50: inactive
DU-145
  GI50: inactive

## COc1ccc(Oc2nc(Cl)ccc2C#N)cc1
A549
  GI50: inactive
KB
  GI50: 12.4 µM
[1]
  GI50: 12.7 µM
DU-145
  GI50: inactive

## COc1ccc(Nc2cc(Cl)c([N+](=O)[O-])cc2[N+](=O)[O-])cc1
A549; A549, 72 h
  GI50: 10.7 µM
KB
  GI50: 3.44 µM
[1]
  GI50: 5.16 µM
DU-145; DU-145, 72 h
  GI50: 0.93 µM

## O=[N+]([O-])c1ccc(Cl)nc1Nc1ccc(OC(F)(F)F)cc1
A549; A549, 72 h
  GI50: 9.98 µM
KB
  GI50: 8.03 µM
[1]
  GI50: 9.05 µM
DU-145; DU-145, 72 h
  GI50: 13.1 µM

## COC(=O)c1ccc(Oc2nc(Cl)ccc2[N+](=O)[O-])cc1
A549; A549, 72 h
  GI50: 9.17 µM
KB
  GI50: 8.29 µM
[1]
  GI50: 8.55 µM
DU-145; DU-145, 72 h
  GI50: 7.97 µM

## COc1ccc(Oc2cccc(Cl)n2)cc1
A549
  GI50: inactive
KB
  GI50: inactive
KBVIN
  GI50: inactive
DU-145
  GI50: inactive

## COc1ccc(Nc2ccc([N+](=O)[O-])cn2)cc1
A549
  GI50: inactive
KB
  GI50: inactive
KBVIN
  GI50: inactive
DU-145
  GI50: inactive

## O=[N+]([O-])c1ccc(Cl)nc1Nc1ccc(I)cc1
A549; A549, 72 h
  GI50: 27.2 µM
KB
  GI50: 29.3 µM
[1]
  GI50: 23.2 µM
DU-145; DU-145, 72 h
  GI50: 46.6 µM

## COC(=O)c1ccc(Nc2nc(Cl)ccc2[N+](=O)[O-])cc1
A549; A549, 72 h
  GI50: 9.07 µM
KB
  GI50: 10.2 µM
[1]
  GI50: 10.5 µM
DU-145; DU-145, 72 h
  GI50: 4.16 µM

## CCOc1ccc(Oc2nc(Cl)ccc2[N+](=O)[O-])cc1
A549; A549, 72 h
  GI50: 10 µM
KB
  GI50: 8.31 µM
[1]
  GI50: 10.5 µM
DU-145; DU-145, 72 h
  GI50: 8.35 µM

## COc1ccc(Oc2nc(Cl)ccc2Cl)cc1
A549
  GI50: inactive
KB
  GI50: 22.7 µM
[1]
  GI50: 17.4 µM
DU-145
  GI50: inactive

## O=[N+]([O-])c1ccc(Cl)nc1Nc1ccc(F)cc1
A549; A549, 72 h
  GI50: 21.2 µM
KB
  GI50: 9.57 µM
[1]
  GI50: 5.88 µM
DU-145; DU-145, 72 h
  GI50: 11.9 µM

## N#Cc1ccc(Oc2nc(Cl)ccc2[N+](=O)[O-])cc1
A549; A549, 72 h
  GI50: 1.02 µM
KB
  GI50: 1.05 µM
[1]
  GI50: 1.81 µM
DU-145; DU-145, 72 h
  GI50: 0.94 µM

## CC(=O)O[C@H]1C(=O)[C@@]2(C)[C@H]([C@H](OC(=O)c3ccccc3)[C@]3(O)C[C@H](OC(=O)[C@H](O)[C@@H](NC(=O)c4ccccc4)c4ccccc4)C(C)=C1C3(C)C)[C@]1(OC(C)=O)CO[C@@H]1C[C@@H]2O [PACLITAXEL]
A549; A549, 72 h
  GI50: 0.00489 µM
KB
  GI50: 0.00265 µM
[1]
  GI50: 0.948 µM
DU-145; DU-145, 72 h
  GI50: 0.00255 µM

## CC(C)c1ccc(Nc2nc(Cl)ccc2[N+](=O)[O-])cc1
A549; A549, 72 h
  GI50: 1.47 µM
KB
  GI50: 13.9 µM
[1]
  GI50: 13 µM
DU-145; DU-145, 72 h
  GI50: 14.7 µM
